# In the library only some 2.3% were active in any assay of this set; here they are far more common.
# TRPC6 inh – mouse TRPC6 channel inhibition. Q61143. HEK293-TRPC6, membrane potential dye, ACh-evoked depolarization; stronger effect = lower value. B-score at 10 µM. 1.1% of 310,000 active. AID 2553;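 active = B-score under library mean minus 3 SD, initial fluorescence not abnormally high, positive integrated signal ratio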;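 note: B-score derived from integrated fluorescence ratio over the kinetic read; more negative B-score means stronger inhibition of depolarization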
# TRPC4 block – TRPC4 (mouse) channel inhibition | Q9QUQ5 | HEK293 TRPC4beta/mu-opioid, DAMGO-evoked Fluo4 calcium flux; stronger effect = lower value | B-score at 10 µM | 0.39% of 300,000 active | AID 2247;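 active = B-score over 3 SD under the library average, no early fluorescence shift, positive overall ratio signal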
# Target sequence (Q9QUQ5 whole entry, looked up): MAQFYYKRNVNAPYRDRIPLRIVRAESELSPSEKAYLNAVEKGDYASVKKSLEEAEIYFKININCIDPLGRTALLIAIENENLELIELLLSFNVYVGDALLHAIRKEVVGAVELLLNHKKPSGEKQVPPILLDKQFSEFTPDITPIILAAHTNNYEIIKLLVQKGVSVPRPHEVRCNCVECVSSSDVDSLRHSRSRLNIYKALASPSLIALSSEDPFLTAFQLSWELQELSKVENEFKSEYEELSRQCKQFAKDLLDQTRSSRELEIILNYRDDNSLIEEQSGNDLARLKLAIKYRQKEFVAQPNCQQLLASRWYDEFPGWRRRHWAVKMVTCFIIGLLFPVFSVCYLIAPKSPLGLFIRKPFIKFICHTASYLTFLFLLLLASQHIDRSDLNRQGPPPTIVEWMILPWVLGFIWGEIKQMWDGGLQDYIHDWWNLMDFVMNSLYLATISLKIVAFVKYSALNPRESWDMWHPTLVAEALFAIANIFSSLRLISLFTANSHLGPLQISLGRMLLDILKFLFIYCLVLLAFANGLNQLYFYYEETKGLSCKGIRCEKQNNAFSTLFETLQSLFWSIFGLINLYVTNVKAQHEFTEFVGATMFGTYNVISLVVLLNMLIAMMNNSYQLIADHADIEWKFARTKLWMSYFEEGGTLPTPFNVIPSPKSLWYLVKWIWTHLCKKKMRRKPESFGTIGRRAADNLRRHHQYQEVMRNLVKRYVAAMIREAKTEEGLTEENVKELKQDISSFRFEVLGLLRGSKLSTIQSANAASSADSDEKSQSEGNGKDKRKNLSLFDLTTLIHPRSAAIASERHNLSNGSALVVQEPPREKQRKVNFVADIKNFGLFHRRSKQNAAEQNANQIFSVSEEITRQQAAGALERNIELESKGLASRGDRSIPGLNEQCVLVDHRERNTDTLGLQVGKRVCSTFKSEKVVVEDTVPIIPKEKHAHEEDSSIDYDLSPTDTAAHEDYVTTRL
#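 Assay system – HEK293 line stably carrying TRPC4beta and mu-opioid receptor · Doses – single dose · Detection – Fluo4 calcium-dye fluorescence, kinetic read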
# TRPC4 potent – TRPC4 (mouse) allosteric potentiation; B-score at 10 µM; HEK293 TRPC4beta/mu-opioid, DAMGO EC20, Fluo-4 Ca2+ flux; stronger effect = higher value; 0.42% of 310,000 active; AID 2227;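 active = B-score of calcium response area above 5 SD of library B-scores, with initial fluorescence ratio within 5 SD of library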
# DNA FID counter – displaces DNA intercalator in HCV helicase counter-screen; DNA fluorescent intercalator displacement, fluorescence; inhibition, % at 7.9 µM; 0.17% of 290,000 active; AID 1845; in the data active = inhibition above about 37%;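 note: higher means more ethidium bromide displaced from hairpin DNA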
# TRPC4 agonist – activators of mouse TRPC4 channel. 0.49% of 310,000 active. HEK293 TRPC4beta/mu-opioid, Fluo4 calcium fluorescence; stronger effect = higher value. AID 2237. B-score at 10 µM;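 active = B-score above 5 SD of library B-scores, and initial fluorescence ratio not above library mean plus 5 SD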;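 note: positive B-score marks a calcium rise read as TRPC4 activation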
#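 System – HEK293 cells stably co-expressing mouse TRPC4beta and mu-opioid receptor · Signal – Fluo4 calcium-sensitive dye fluorescence, kinetic, 1 Hz baseline · Benchmarks – buffer (low) and maximal DAMGO (high) · Read-out – B score of integrated fluorescence ratio per well · Incubation – dye loading 45 min room temperature, 110 s kinetic read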
# TRPC6 activator – activates the mouse TRPC6 cation channel; Q61143; HEK293-TRPC6 membrane potential dye fluorescence; stronger effect = higher value; B-score at 10 µM; 0.13% of 310,000 active; AID 2550;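 active = B-score of the integrated fluorescence ratio above library mean plus 3 SD, and starting fluorescence ratio within library mean plus 5 SD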;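 note: higher score means more depolarization so channel activation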
# TRPC4 spec 2 – second selectivity test of TRPC6 inhibitors: effect on mouse TRPC4; shares compounds with TRPC6 inh; 42% of 920 active; inhibition, % at 10 µM; HEK293 TRPC4/MOR, membrane potential dye fluorescence; channel activated by saturating DAMGO dose;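 active = compounds whose fluorescence signal differed from control wells by over 3 SD, either direction, in both duplicate plates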
# TRPC4 spec – selectivity of TRPC6 inhibitors: effect on mouse TRPC4; activity change, negative = inhibition, % at 10 µM; HEK293 TRPC4/mu-opioid, membrane potential fluorescence; shares compounds with TRPC6 inh; 61% of 920 active;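 active = rise or fall in signal beyond 3 SD of buffer-only wells in both replicate plates, either sign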;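 note: integrated kinetic ratio of fluorescence range over baseline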
# HEK293 MPD ctr 2-1 – parental HEK293 nonspecific activity of TRPC6 inhibitors, second screen; shares compounds with TRPC6 inh; parental HEK293 membrane potential dye fluorescence; maximal acetylcholine challenge after compound addition; AID 2779; 31% of 920 active; signal change vs control, % at 10 µM;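 active = membrane potential signal moving either way by over 3 SD of the maximum-effect control, in both duplicate plates, meaning non-specific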
# HEK293 MPD ctr-1 – checks TRPC6 inhibitor effects in parental HEK293 cells | membrane potential signal change, % at 10 µM | shares compounds with TRPC6 inh | 60% of 920 active | AID 2780 | parental HEK293 membrane potential dye fluorescence;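 active = membrane potential signal shifting up or down by more than 3 SD of buffer-only wells, on both duplicate plates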
# HEK293 MPD ctr-2 – parental HEK293 nonspecific activity of TRPC6 modulators | shares compounds with TRPC6 inh | membrane potential dye fluorescence | membrane potential signal change, % at 10 µM | 51% of 2,400 active;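 active = membrane potential signal moves up or down beyond 5 SD from buffer-only wells, on both duplicate plates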
# HEK293 MPD ctr 2-2 – second counter-screen for TRPC6 modulators: effect in parental HEK293 cells; shares compounds with TRPC6 inh; membrane potential dye fluorescence; after compound, maximal acetylcholine stimulation; inhibition, % at 10 µM; 14% of 2,400 active; AID 488926;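 active = membrane potential signal drops by more than 5 SD from the mean control signal, in both duplicate plates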
# TRPC4 ctr mod – selectivity of TRPC6 modulators against mouse TRPC4. HEK293 TRPC4/mu-opioid, membrane potential fluorescence. shares compounds with TRPC6 inh. 69% of 2,400 active. AID 488927. percent change from control (negative = decrease, positive = increase), % at 10 µM;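 active = membrane potential signal moved up or down beyond 5 SD of buffer control wells, in both duplicate plates, actives on both sides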
# TRPC4/MOR inh 2 – mouse TRPC4 off-target activity of TRPC6 modulators, second screen | shares compounds with TRPC6 inh | HEK293 TRPC4/mu-opioid, membrane potential dye fluorescence; stimulated with maximal-effect DAMGO | inhibition, % at 10 µM | 55% of 2,400 active;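 active = drop in membrane potential signal beyond 5 SD of the control wells in both duplicate plates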;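 note: TRPC4 counter screen for TRPC6 hits run under conditions tuned for TRPC6 not TRPC4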
# TRPC6 block conf – confirmation of mouse TRPC6 inhibitors; HEK293-TRPC6, membrane potential dye, ACh-evoked depolarization; inhibition, % at 10 µM; 43% of 3,300 active; AID 488960; shares compounds with TRPC6 inh;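 active = fluorescence ratio falls more than 5 SD below the full-stimulation control mean, in both duplicate runs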;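 note: integrated fluorescence ratio of peak minus minimum over baseline after agonist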
# TRPC6 act conf – mouse TRPC6 activator confirmation. shares compounds with TRPC6 inh. HEK293-TRPC6 membrane potential dye fluorescence, FDSS. activation, % at 10 µM. 11% of 2,800 active;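 active = ratio signal rise beyond 5 SD above unstimulated control wells' mean, seen in both duplicate runs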
# A number is an active result; n = inactive; x = not tested or not shown.
SMILES,TRPC6 inh,TRPC4 block,TRPC4 potent,DNA FID counter,TRPC4 agonist,TRPC6 activator,HEK293 MPD ctr-2,HEK293 MPD ctr 2-2,TRPC4 ctr mod,TRPC4/MOR inh 2,TRPC6 block conf,TRPC6 act conf,others
Cc1nc2ccccc2n1S(=O)(=O)c1cc(C(=O)O)ccc1Cl,n,n,n,n,n,n,x,x,x,x,x,x,
CCN1CCCC(OC(=O)c2cc(-c3ccccc3Cl)nc3ccccc23)C1 (configuration not stated),-5.5,n,22,n,n,n,134.0%,n,24.5%,45.0%,n,x,
Cc1ccc(NC(=O)OCCN2CCN(S(=O)(=O)c3ccc(C)cc3)CCC2=O)cc1,n,n,n,n,n,n,x,x,x,x,x,x,
COc1ccc(-n2cnnc2SCC(=O)Nc2cc(S(=O)(=O)N3CCCCC3)ccc2C)cc1,-6.1,n,n,n,n,n,n,n,n,n,n,n,
COc1ccccc1CNC(=O)C1CCN(S(=O)(=O)c2ccc(N3CCCC3=O)cc2)CC1,n,n,n,n,n,n,x,x,x,x,x,x,
Cc1ccc(S(=O)(=O)N2CCC(=O)N(CCOC(=O)Nc3cccc(Cl)c3)CC2)cc1,-10,n,n,n,n,16,n,n,n,n,108%,160%,
CCOC(=O)c1c[nH]c2c(Cl)c(Cl)ccc2c1=O,-9.97,n,n,n,n,n,x,x,x,x,n,n,TRPC4 spec 2=n;TRPC4 spec=-24.6%;HEK293 MPD ctr 2-1=n;HEK293 MPD ctr-1=-298.0%
Cc1ccc(C(=O)N2CCN(S(=O)(=O)c3ccc(C(C)C)cc3)CC2)s1,-13,n,n,x,n,15,n,n,n,n,n,n,
C/C(=N\NC(=O)c1c(C)nc2ccccn12)c1ccco1,-5.7,n,n,n,n,n,-309%,n,-60%,36%,50%,n,
Oc1ccccc1-c1nc(NCCN2CCOCC2)c2ccccc2n1,-8.3,n,n,n,n,n,x,x,x,x,68%,n,TRPC4 spec 2=58%;TRPC4 spec=-19%;HEK293 MPD ctr 2-1=n;HEK293 MPD ctr-1=-328%
Cc1ccc(C)c(S(=O)(=O)N2CCN(C(=O)Cn3cnc4c3c(=O)n(C)c(=O)n4C)CC2)c1,n,n,n,n,n,n,x,x,x,x,x,x,
CC(Cc1ccccc1)C(=O)Nc1ccc(Br)cc1 (configuration not stated),n,n,n,n,n,n,x,x,x,x,x,x,
COc1ccc2[nH]c3c(c2c1)CCN1C(=O)N([C@@H](C)C(=O)NC2CCN(Cc4ccccc4)CC2)C(=O)[C@]31C,n,n,n,n,n,n,x,x,x,x,x,x,
CC(=O)c1cccc(NC(=O)CN(C)S(=O)(=O)c2ccc3c(c2)CC(C)N3C(C)=O)c1 (configuration not stated),n,n,n,n,n,n,x,x,x,x,x,x,
Cc1ccc(C)c(NC(=O)CCN2CCC(C)CC2)c1,n,n,n,n,n,n,x,x,x,x,x,x,
Cc1ccc(Nc2nc(-c3sc(N)nc3C)cs2)cc1,-7.7,n,n,n,n,n,x,x,x,x,n,n,TRPC4 spec 2=n;TRPC4 spec=-11%;HEK293 MPD ctr 2-1=n;HEK293 MPD ctr-1=-237%
COc1ccc(/C=C(\C#N)C(=O)NCc2ccccc2)cc1O,n,n,n,n,n,n,x,x,x,x,x,x,
Cc1cc(C(=O)NC2CCCCC2C)c2ccccc2n1 (configuration not stated),n,n,n,n,n,n,x,x,x,x,x,x,
Cc1cccc(NC(=S)N(CCCN2CCCC2)Cc2cccn2Cc2ccc(Cl)cc2)c1,n,n,n,n,n,n,x,x,x,x,x,x,
COc1ccc(Cl)cc1N/C(N)=N/c1nc(C)cc(C)n1,-5.6,-7,n,n,n,n,n,n,-10%,n,n,n,
COc1ccc(OC)c(Nc2cc(C(=O)NCCCN3CCOCC3)c3ccccc3n2)c1,-5.54,n,n,41.1,n,n,n,n,n,45.0%,n,n,
O=C(Cn1cccc1C(=O)c1ccccc1)NCc1ccccc1Cl,-5.1,n,n,n,n,n,n,n,n,n,n,n,
Cc1ccc(NC(=O)c2cc(-c3cccs3)nc3ccccc23)nc1,-6.4,n,n,n,n,n,n,n,n,39%,n,n,
CCOC(=O)c1ccc2[nH]cc(C(C)=O)c(=O)c2c1,-7.47,n,n,n,n,n,x,x,x,x,n,n,TRPC4 spec 2=n;TRPC4 spec=-25.6%;HEK293 MPD ctr 2-1=n;HEK293 MPD ctr-1=-422.5%
Cc1ccc(NC(=O)c2cccc(S(=O)(=O)N(C)C3CCCCC3)c2)nc1,n,n,n,x,n,n,x,x,x,x,x,x,
SMILES,TRPC6 inh,TRPC4 block,TRPC4 potent,DNA FID counter,TRPC4 agonist,TRPC6 activator,HEK293 MPD ctr-2,HEK293 MPD ctr 2-2,TRPC4 ctr mod,TRPC4/MOR inh 2,TRPC6 block conf,TRPC6 act conf,others
c1ccc(CN2CCN(C(c3ccccc3)c3ccccc3)CC2)cc1,n,n,n,n,n,n,x,x,x,x,x,x,
CC1N(C(=O)N2CCOCC2)CCN1S(=O)(=O)c1cccc(C(F)(F)F)c1 (configuration not stated),n,n,n,n,n,n,x,x,x,x,x,x,
CCCC(O)(CCN1CCOCC1)c1ccc(Cl)cc1 (configuration not stated),n,n,n,n,n,n,x,x,x,x,x,x,
O=C(COC(=O)CCOc1ccccc1)NCCc1ccccc1,n,n,n,x,n,n,x,x,x,x,x,x,
CC(C)CNC(=O)c1cccc2c1-c1ccccc1C2=O,n,n,n,n,n,n,x,x,x,x,x,x,
O=c1oc2ccccc2c(N2CCCCC2)c1CN1CCCCC1,-5.1,n,n,n,n,n,106%,n,26%,n,n,x,
